# Screens deposited in PubChem by several laboratories.
# A selection: hits, their analogues and other compounds. The true share with any hit is near 5.4%.
# E coli WT exp: growth inhibitors of wild-type E. coli, primary screen, strain BW25113, expanded library, OD600; OD600 absorbance; growth inhibition, % at 100 µM; hit rate 0.15% among 98,000;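 active = growth inhibition above about 50% at one test dose, limit read from the data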;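 also: growth measured after 20 h incubation at 37 °C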
# PostGolgi yeast: phenotypic screen on post-Golgi transport, primary screen; post-Golgi transport phenotypic cell assay; inhibition, % at 10 µM; hit rate 0.9% among 98,000;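 also: yeast cells grown in 1536-well plates; yeast grown about 18 h at 30C before absorbance read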
# PostGolgi ctrl: growth inhibition of yeast control strain, primary screen, counter-screen for post-Golgi transport modulator project. efflux-deficient yeast background strain, growth absorbance A615, 16 h. hit rate 5% among 98,000. inhibition, % at 10 µM
# HePTP inh: inhibitors of human HePTP phosphatase, primary screen, biochemical, absorbance, leukemia target; hit rate 0.64% among 110,000; recombinant HePTP phosphatase activity, OD absorbance; AID 521, 2006; inhibition, % at 20 µM; in the data active = inhibition above about 50%;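 also: plate controls were vehicle for no effect and reference inhibitor for full effect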
# Target sequence (P35236 whole entry, looked up): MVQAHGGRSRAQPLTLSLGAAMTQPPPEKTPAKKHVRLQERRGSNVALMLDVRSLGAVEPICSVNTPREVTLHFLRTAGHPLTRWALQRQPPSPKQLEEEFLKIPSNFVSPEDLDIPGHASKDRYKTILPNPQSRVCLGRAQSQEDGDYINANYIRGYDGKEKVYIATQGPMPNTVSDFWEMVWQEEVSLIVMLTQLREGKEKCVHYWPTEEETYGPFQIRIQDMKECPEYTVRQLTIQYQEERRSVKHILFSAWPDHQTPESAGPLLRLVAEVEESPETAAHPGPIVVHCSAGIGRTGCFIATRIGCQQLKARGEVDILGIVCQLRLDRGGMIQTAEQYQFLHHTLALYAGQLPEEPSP
# PLAP act: PLAP enzyme activators, biochemical, luminescence, HTS; purified PLAP enzyme, luminescent substrate read-out; hits give high values; activation fold at 20 µM; hit rate 1.2% among 96,000; AID 696, 2007; in the data active = activation fold above about 2
# Ecoli tolC: growth inhibitors of E. coli tolC mutant, primary screen, strain BW25113 ΔtolC::kan, 384-well; OD615; growth inhibition, % at 10 µM (by protocol); hit rate 2.2% among 65,000;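 active = growth inhibition at or above a cutoff equal to the mean over every tested compound plus 3 SD, cut at about 60% in these data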;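 also: growth measured after 20 h incubation at 37 °C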
#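 test system = E. coli BW25113 ΔtolC::kan bacteria | medium = LB with kanamycin 50 µg/mL | signal = OD at 615 nm | schedule = 37 °C, 20 h exposure | evaluation = % inhibition of E. coli growth | compound dosing = one dose of 10 µM final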
# * hit, by the source's call; nt = not tested or not shown. Rule as the data show it, unless noted: active = inhibition above about 30%; inactive = the rest.
SMILES,E coli WT exp,PostGolgi yeast,PostGolgi ctrl,HePTP inh,PLAP act,Ecoli tolC
COc1ccccc1-c1nc(C#N)c(N2CCCCCC2)o1,3.0,-9.8,42.1*,nt,1.4,nt
Cc1noc(C)c1S(=O)(=O)Nc1ccc(C(=O)N2CCCCC2)cc1,-5.0,17.4,-3.4,nt,1.3,nt
O=C(NNC(=O)C1CCCCC1)c1cnccn1,14.0,-17.1,7.8,nt,2*,nt
CCOC(=O)N1CCN(S(=O)(=O)c2ccc(Br)s2)CC1,3.0,-9.2,1.0,-0.5,0.9,6.1
CCOC(=O)Cn1c(=O)oc2cc(S(=O)(=O)NCc3cccs3)ccc21,5.0,6.7,2.5,-13.0,0.8,6.4
Nc1nc(NCCCN2CCOCC2)cc(-c2ccccc2)n1,nt,nt,nt,1.4,nt,nt
CCNc1nc(NC(C)C)nc(OCCNS(=O)(=O)c2cc(C)ccc2C)n1,6.0,-3.1,2.9,0.0,1,24.6
O=C1NC(=S)N(c2ccc(F)cc2)C(=O)/C1=C/c1ccc(-c2cccc(C(=O)O)c2)o1,nt,nt,nt,44.3,nt,nt
Cc1cccc(C2Nc3ccccc3C(=O)N2c2ccccc2)n1 (stereo not drawn),2.0,30.5*,7.5,4.5,1.1,-3.0
COC(=O)CSc1nc2ccc(NC(=O)CSc3nnnn3Cc3ccccc3)cc2s1,-9.0,10.2,36.3*,1.3,0.9,6.6
CCOc1ccc(C2/C(=C(/O)c3ccc(F)cc3)C(=O)C(=O)N2CCCN(C)C)cc1 (stereo not drawn),5.0,-6.4,44.1*,2.1,1.1,3.8
Cc1nn(CC(O)Cn2c3c(c4ccccc42)CCN(C)C3=O)c(C)c1Br (stereo not drawn),-3.0,-8.2,43.3*,5.7,1.5,18.4
CCOC(=O)C1=C(CN2c3ccccc3CC2C)NC(=O)NC1c1ccccc1 (stereo not drawn),-17.0,1.0,33.4*,nt,0.9,nt
COc1ccc2c(c1)c1ncn(CCc3ccccc3)c(=O)c1n2C,-5.0,-16.5,39.2*,nt,1.5,nt
Cc1nn(Cc2ccc(Cl)c(Cl)c2)c(C)c1NC(=O)c1cn(-c2ccccc2)nc1-c1ccccc1,-7.0,5.6,2.3,nt,2.7*,nt
CCOC(=O)c1c(NC(=O)CN2CCN(C)CC2)sc2c1CCC(C)C2 (stereo not drawn),nt,nt,nt,-4.7,nt,nt
C=C(C)c1cccc(C(C)(C)NC(=O)Nc2ccc(C(=O)N3CCOCC3)cc2)c1,nt,nt,nt,0.5,nt,nt
CCOC(=O)CSc1nnc(Cc2ccc(OC)cc2)n1-c1ccccc1,1.0,-5.3,0.8,nt,1.3,nt
COc1cccc(-c2nc(CS(=O)(=O)CC(=O)NCc3ccccc3)c(C)o2)c1,0.0,-5.9,-0.8,7.4,1.2,-0.1
O=C(c1ccc2nc(N3CCOCC3)sc2c1)N1CCC(Cc2ccccc2)CC1,-1.0,21.6,3.5,nt,1.6,nt
O=C(Cn1[nH]c(=O)c2ccccc2c1=O)NCc1cccnc1,3.0,1.3,6.2,-4.3,1,-16.7
CCOC(=O)c1cc2c(ccn2C)n1CC(=O)N1CCC(Cc2ccccc2)CC1,-32.0,17.7,26.6,3.2,1.7,30.1
COc1ccccc1N1CCN(C(c2ccc(Cl)cc2)c2nnnn2C(C)(C)C)CC1 (stereo not drawn),-19.0,4.3,44.1*,9.9,1.3,66.0*
Cc1nn(Cc2ccccc2)c(N)c1C#N,4.0,-4.7,-7.6,3.6,1,-6.7
CC(C)NC(=O)c1ccc2c(c1)nnn2C,5.0,0.9,44.7*,8.4,0.9,-11.0
SMILES,E coli WT exp,PostGolgi yeast,PostGolgi ctrl,HePTP inh,PLAP act,Ecoli tolC
COc1ccc(-c2nnc(NC(=O)c3ccc(S(=O)(=O)N4COCC4(C)C)cc3)o2)cc1,-16.0,23.0,27.3,7.4,1.5,99.7*
COc1ccc(/C=N/n2c(SC)nnc2-c2ccccc2)cc1C,-5.0,-1.3,42.9*,-9.7,1.2,86.9*
COc1c(Br)cc(Cl)cc1/C=C1\C(=O)NC(=S)N(c2ccc(C)cc2)C1=O,nt,nt,nt,102.9*,nt,nt
NC1=NC(=O)/C(=C/c2ccc(-c3ccc([N+](=O)[O-])cc3Br)o2)S1,nt,nt,nt,100.1*,nt,nt
Cc1ccc(OCC(=O)N/N=C\c2c(C)n(C)c3ccccc23)c([N+](=O)[O-])c1,-6.0,-0.8,53.6*,nt,1.2,nt
O=C(C1CCCN(S(=O)(=O)c2ccccc2)C1)N1CCCc2ccccc21 (stereo not drawn),-6.0,-0.6,35.5*,-1.5,nt,2.7
O=C(NC(=S)NC1CCSC1=O)c1ccco1 (stereo not drawn),nt,nt,nt,103.4*,nt,nt
COc1ccc(/C=N/NC(=O)c2ccn[nH]2)cc1COc1ccc(Cl)cc1Cl,-2.0,-0.3,62.5*,nt,1.1,nt
CCOC(=O)c1sc(NC(NC(=O)c2ccco2)(C(=O)OC)C(F)(F)F)nc1C (stereo not drawn),2.0,2.6,13.7,0.8,1.1,36.2
CCC(=O)c1ccc(N2CCN(C(=O)COc3ccc(F)cc3)CC2)c(F)c1,-3.0,-10.2,31.2*,-7.4,1.1,28.8
c1ccc2c(c1)CCN(c1ncnc3nc[nH]c13)C2,7.0,-8.6,-1.4,0.5,1.5,-6.9
CC1CCc2c(sc(NC(=O)c3cccc(C(=O)O)c3)c2C(N)=O)C1 (stereo not drawn),nt,nt,nt,102.6*,nt,nt
CCOC(=O)c1nnc(-c2ccccc2)nc1NCc1ccccc1,-5.0,14.9,35.2*,nt,1.2,nt
Clc1ccc2nc(CN3CCCc4ccccc43)cn2c1,11.0,-5.2,20.1,5.6,1.6,61.2*
O=C(Oc1ccc(Cl)c2cccnc12)c1ccco1,100.0*,-5.3,12.3,nt,1.6,nt
CCOC(=O)C1=C(N)OC2=C(C(=O)CCC2)C1c1cc(C)ccc1C (stereo not drawn),nt,nt,nt,-6.7,nt,nt
CC1CCCCN1C(=O)c1ccc(C(=O)N2CCCCC2C)cc1 (stereo not drawn),3.0,-1.0,10.8,-5.1,1.3,-2.2
COc1ccc(N/N=C(\C=N\O)C(=O)c2ccc(OC)cc2)cc1,-5.0,8.3,34.8*,nt,0.9,nt
N#Cc1ccc(CSc2nnc(-c3ccccn3)n2-c2ccccc2)cc1,1.0,0.8,6.9,6.0,1,9.7
COc1ccccc1C1SCCN1S(=O)(=O)c1cccc(C(F)(F)F)c1 (stereo not drawn),-18.0,-3.5,-3.0,-12.7,1,63.3*
CC(=O)c1ccc(N(C(=O)Cc2c[nH]c3ccccc23)C(C(=O)NC2CCCCC2)c2cccs2)cc1 (stereo not drawn),5.0,1.6,-3.2,nt,1.2,nt
COc1ccc(N2CCN(C(c3cccs3)c3nnnn3C3CCCC3)CC2)cc1 (stereo not drawn),-7.0,13.4,78.2*,9.5,1.1,24.5
Cc1ccc(-c2csc(NC(=O)CCc3ccccc3)n2)cc1,nt,nt,nt,-3.1,nt,nt
CCn1cc(/C=C2\C(=O)NC(=O)N(c3ccccc3)C2=O)c2ccccc21,nt,nt,nt,-6.9,nt,nt
COc1ccccc1-c1nnc(NC(=O)C(C)SC2=NCCS2)s1 (stereo not drawn),-9.0,11.2,37.5*,4.1,1.3,10.9
Cc1occc1C(=O)n1nnc2ccccc21,-3.0,7.1,31.9*,8.1,1.2,-6.2
CCCC(=O)Nc1nnc(-c2ccc(Cl)s2)o1,10.0,6.4,13.2,-8.7,0.8,5.3
